# Assay results: publication PMC5599375 (Journal of medicinal chemistry, 2017)
# “Also recorded” adds a separate entry of the source. Read-outs that look alike come from different tables or passages of the source.
# Experiments:
# NDM-1 [1] = molecular target: T1, NDM-1 (Klebsiella pneumoniae, UniProt C7C422); experiment: NDM-1 IC50 variation with exogenous Zn; type: biochemical; conditions: Figure S3
# NDM-1 [2] = molecular target: T1, NDM-1; conditions: for Zn(II) content of NDM-1 after incubation and dialysis: NDM-1 8 μM, 50 mM HEPES pH 7.5
# [3] = Control titration of L-tryptophan fluorescence; conditions: 2 μM L-tryptophan
# NDM-1 [4] = molecular target: T1, NDM-1; experiment: NDM-1 IC50, fluorescent fluorocillin assay; type: biochemical
# MMP-2 = molecular target: T2, MMP-2 (Homo sapiens, UniProt P08253); experiment: MMP-2 inhibition, OmniMMP fluorogenic substrate; type: biochemical; conditions: at 10 μM
# T2 sequence (P08253 110-660): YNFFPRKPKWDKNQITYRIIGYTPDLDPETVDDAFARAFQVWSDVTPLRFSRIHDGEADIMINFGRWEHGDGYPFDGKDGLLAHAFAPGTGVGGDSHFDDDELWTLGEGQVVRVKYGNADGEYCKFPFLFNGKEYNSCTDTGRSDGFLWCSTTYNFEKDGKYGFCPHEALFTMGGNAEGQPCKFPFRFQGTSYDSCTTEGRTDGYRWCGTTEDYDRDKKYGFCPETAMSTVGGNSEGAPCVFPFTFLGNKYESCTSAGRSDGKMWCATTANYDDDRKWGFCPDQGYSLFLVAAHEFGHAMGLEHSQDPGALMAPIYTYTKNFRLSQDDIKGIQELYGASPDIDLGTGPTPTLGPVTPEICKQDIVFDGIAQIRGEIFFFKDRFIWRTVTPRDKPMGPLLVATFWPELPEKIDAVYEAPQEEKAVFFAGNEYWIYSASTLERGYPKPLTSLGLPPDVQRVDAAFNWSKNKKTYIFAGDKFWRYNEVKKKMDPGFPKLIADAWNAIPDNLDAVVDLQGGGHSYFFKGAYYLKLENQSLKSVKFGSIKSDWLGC
# Procedure, shortened: (§1)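 Human recombinant MMP-2 (1.16 U/well) or MMP-12 (0.007 U/well) was preincubated with test compound (1 mM–5 μM range) for 30 min at 37 °C in 50 mM HEPES, 10 mM CaCl2, 0.05% Brij-35, pH 7.5. The reaction was started with 4 μM OmniMMP substrate (Mca-Pro-Leu-Gly-Leu-Dpa-Ala-Arg-NH2), and the fluorescence increase was monitored over 20 min (ex 320/em 400 nm). No-inhibitor wells were set to 100% and 200 μM NSA to 0%; run in triplicate.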
# MMP-12 = MMP-12 (Homo sapiens, UniProt P39900); experiment: MMP-12 inhibition, OmniMMP fluorogenic substrate; type: biochemical; conditions: at 10 μM
# Procedure, shortened: as §1
# HDAC-1 = HDAC-1 (Homo sapiens, UniProt Q13547); experiment: HDAC-1 inhibition, fluorescence assay; type: biochemical; conditions: at 10 μM
# Procedure, shortened: (§2)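 After 5 min preincubation, 20 μM HDAC substrate 3 was added for 30 min at 37 °C, then developer for 15 min at room temperature. Fluorescence ex 360/em 460 nm was read. No-inhibitor wells were set to 100% and 200 μM SAHA to 0%; run in triplicate.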
# HDAC-6 = molecular target: T3, HDAC-6 (Homo sapiens, UniProt Q9UBN7); experiment: HDAC-6 inhibition, fluorescence assay; type: biochemical; conditions: at 10 μM
# T3 sequence (Q9UBN7 1-1215): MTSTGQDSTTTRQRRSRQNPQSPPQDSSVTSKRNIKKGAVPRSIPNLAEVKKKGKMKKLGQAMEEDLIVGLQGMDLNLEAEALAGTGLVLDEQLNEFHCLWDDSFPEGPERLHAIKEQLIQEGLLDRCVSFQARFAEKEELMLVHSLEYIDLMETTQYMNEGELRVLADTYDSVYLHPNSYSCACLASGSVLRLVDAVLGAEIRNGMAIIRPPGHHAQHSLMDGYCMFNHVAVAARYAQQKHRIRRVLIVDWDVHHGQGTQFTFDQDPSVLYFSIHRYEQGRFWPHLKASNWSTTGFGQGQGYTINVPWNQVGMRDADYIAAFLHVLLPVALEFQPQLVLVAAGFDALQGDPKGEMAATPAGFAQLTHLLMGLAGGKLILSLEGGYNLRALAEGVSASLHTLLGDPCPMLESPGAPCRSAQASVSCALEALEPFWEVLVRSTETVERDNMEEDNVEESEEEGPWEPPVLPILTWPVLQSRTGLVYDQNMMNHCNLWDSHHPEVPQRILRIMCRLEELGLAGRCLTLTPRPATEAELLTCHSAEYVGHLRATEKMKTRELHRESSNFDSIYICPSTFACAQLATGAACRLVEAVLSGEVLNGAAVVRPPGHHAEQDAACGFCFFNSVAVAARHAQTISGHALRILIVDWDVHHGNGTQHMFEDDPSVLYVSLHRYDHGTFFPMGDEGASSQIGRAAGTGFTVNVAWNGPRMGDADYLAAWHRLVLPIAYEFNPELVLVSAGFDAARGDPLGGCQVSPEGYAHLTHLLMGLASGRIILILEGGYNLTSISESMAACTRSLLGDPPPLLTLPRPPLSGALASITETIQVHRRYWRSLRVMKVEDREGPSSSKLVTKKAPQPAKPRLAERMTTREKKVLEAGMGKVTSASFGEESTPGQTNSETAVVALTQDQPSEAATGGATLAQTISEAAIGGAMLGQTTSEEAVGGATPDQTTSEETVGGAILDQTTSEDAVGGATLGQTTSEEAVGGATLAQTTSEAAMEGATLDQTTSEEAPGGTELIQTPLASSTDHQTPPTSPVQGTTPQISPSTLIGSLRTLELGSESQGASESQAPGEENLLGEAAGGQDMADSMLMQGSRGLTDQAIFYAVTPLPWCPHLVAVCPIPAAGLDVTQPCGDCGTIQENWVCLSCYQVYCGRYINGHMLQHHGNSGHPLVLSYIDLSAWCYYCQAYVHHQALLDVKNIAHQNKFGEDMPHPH
# Procedure, shortened: as §2
# [5] = molecular target: Human carbonic anhydrase II (Homo sapiens, UniProt P00918); experiment: hCAII inhibition, p-nitrophenyl acetate assay; type: biochemical
# Procedure, shortened: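 Esterase activity was started with 500 μM p-nitrophenyl acetate and followed at 405 nm for 15 min. No-inhibitor wells were set to 100% and 50 μM benzene sulfonamide to 0%; run in triplicate.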
# [6] = test system: Zn(II)-dependent metalloenzymes (HDACs, MMPs, CAs); experiment: Panel of Zn; type: biochemical; conditions: 50 – 100 μM; data not shown
# NDM-1 [7] = molecular target: T1, NDM-1; type: binding; conditions: 2 μM NDM-1, up to 32 μM compound
# [8] = test system: E. coli and K. pneumoniae clinical isolates expressing blaNDM-1; experiment: organism not typed; type: cell-based
# HEK293 cells = experiment: Cytotoxicity assay; type: cell-based, human; conditions: concentrations relevant to the MIC studies; 4 and 24 h
# [9] = test system: clinical E. coli isolates expressing blaNDM-1; experiment: microbe, parasite or virus in culture; type: cell-based; conditions: Escherichia coli
# [10] = test system: clinical K. pneumoniae isolates expressing blaNDM-1; experiment: microbe, parasite or virus in culture; type: cell-based; conditions: Klebsiella pneumoniae
# T1 sequence (C7C422 29-270 limits assumed): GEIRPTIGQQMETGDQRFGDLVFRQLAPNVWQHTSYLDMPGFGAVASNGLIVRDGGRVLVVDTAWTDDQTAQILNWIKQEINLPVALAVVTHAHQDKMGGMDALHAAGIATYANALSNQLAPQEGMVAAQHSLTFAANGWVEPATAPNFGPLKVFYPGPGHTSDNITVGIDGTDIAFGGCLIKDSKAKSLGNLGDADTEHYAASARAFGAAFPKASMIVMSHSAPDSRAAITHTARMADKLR
# Chain of HDAC-1 (Q13547 whole entry): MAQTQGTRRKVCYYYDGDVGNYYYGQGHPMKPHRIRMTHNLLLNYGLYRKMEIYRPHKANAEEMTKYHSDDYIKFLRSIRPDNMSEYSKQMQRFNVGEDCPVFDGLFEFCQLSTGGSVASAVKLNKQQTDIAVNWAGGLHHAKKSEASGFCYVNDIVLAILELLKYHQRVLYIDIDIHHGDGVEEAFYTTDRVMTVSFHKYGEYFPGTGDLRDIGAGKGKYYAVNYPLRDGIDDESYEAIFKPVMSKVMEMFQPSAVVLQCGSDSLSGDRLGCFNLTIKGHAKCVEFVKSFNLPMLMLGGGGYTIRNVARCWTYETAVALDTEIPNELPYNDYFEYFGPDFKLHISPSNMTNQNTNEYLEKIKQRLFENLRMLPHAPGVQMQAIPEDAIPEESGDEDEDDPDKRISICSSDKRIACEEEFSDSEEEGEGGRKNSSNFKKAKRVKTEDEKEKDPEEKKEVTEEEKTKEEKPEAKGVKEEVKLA
# Chain of MMP-12 (P39900 106-470): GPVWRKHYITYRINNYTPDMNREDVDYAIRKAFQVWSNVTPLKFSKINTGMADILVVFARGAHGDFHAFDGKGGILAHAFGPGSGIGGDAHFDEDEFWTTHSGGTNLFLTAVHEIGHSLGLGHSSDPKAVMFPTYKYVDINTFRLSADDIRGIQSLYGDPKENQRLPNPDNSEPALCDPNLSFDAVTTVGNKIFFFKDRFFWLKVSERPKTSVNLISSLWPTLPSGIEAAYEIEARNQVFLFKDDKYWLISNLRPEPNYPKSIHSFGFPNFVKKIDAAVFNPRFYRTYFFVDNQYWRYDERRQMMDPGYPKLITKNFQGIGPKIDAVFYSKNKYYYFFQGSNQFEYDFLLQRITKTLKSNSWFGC
smiles,measurement,setting,value
"O=C(O)c1cccc(C(=O)O)n1 [DPA, 2,6-dipicolinic acid]",effect of exogenous Zn(II) in the assay buffer on NDM-1 inhibition,NDM-1 [1],diminishes the inhibition activity
same,Zn(II) content of NDM-1 after incubation and dialysis,NDM-1 [2],significant loss in Zn(II) content
C[C@H](CS)C(=O)N1CCC[C@H]1C(=O)O [L-Captopril],Zn(II) content of NDM-1 after incubation and dialysis,NDM-1 [2],did not change
same,reduction of fluorescence emission of L-tryptophan,[3],no change
"O=C(O)CN(CCN(CC(=O)O)CC(=O)O)CC(=O)O [EDTA, ethylenediaminetetraacetic acid]",reduction of fluorescence emission of L-tryptophan,[3],no change
"Nc1cccc(-c2cc(C(=O)O)nc(C(=O)O)c2)c1 [Compound 36, 4-(3-Aminophenyl)pyridine-2,6-dicarboxylic acid]",ligand efficiency,NDM-1 [4],0.5 kcal/mol/non-H atom
same,fold improvement in inhibition compared to DPA,NDM-1 [4]; fluorescent assay,4 fold
same,Percent inhibition of MMP-2,MMP-2,some inhibition
same,Percent inhibition of MMP-12,MMP-12,some inhibition
same,Percent inhibition of HDAC-1,HDAC-1,did not show inhibition; also recorded: No inhibition
same,Percent inhibition of HDAC-6,HDAC-6,did not show inhibition; also recorded: No inhibition
same,selectivity for NDM-1 over human CAII,[5],at least 500 fold
same,Percent inhibition of hCAII,[5]; at 10 μM,did not show inhibition; also recorded: No inhibition
same,inhibition of Zn(II) metalloenzymes at higher concentrations,[6],< 50%
same,effect of exogenous Zn(II) in the assay buffer on NDM-1 inhibition,NDM-1 [1],little impact on the IC50 value
same,Zn(II) content of NDM-1 after incubation and dialysis,NDM-1 [2],no significant removal of Zn(II)
same,Zn(II) removed from NDM-1,NDM-1 [2]; ~24 μM compound,10–20%
same,quenching of intrinsic tryptophan fluorescence of NDM-1,NDM-1 [7],50–60%
same,effect on bacterial growth of compound alone,"[8]; 36 alone (100 mg/L), all E. coli and K. pneumoniae strains",no effect on growth
same,"toxicity to HEK293 cells (growth, morphology, viability)",HEK293 cells,not adversely effected; also recorded: did not exhibit cytotoxicity; also recorded: no toxicity was observed
"C[C@@H](O)[C@H]1C(=O)N2C(C(=O)O)=C(SCCN=CN)C[C@H]12 [Imipenem, imipenem]",MIC,"[9]; read-out: MIC, imipenem, E. coli isolate Ah8.71",16 µg/mL
same,MIC,"[9]; read-out: MIC, imipenem, E. coli isolate Ah8.73",16 µg/mL
same,MIC,"[9]; read-out: MIC, imipenem, E. coli isolate Ah8.75",16 µg/mL
same,MIC,"[9]; read-out: MIC, imipenem, E. coli isolate Ch8.68",16 µg/mL
same,MIC,"[9]; read-out: MIC, imipenem, E. coli isolate Ch8.69",4 µg/mL
same,MIC,"[9]; read-out: MIC, imipenem, E. coli isolate Ch8.70",16 µg/mL
same,MIC,"[9]; read-out: MIC, imipenem, E. coli isolate Ch8.72",16 µg/mL
same,MIC,"[10]; read-out: MIC, imipenem, K. pneumoniae isolate Cm1.62",16 µg/mL
same,MIC,"[10]; read-out: MIC, imipenem, K. pneumoniae isolate Cm1.63",8 µg/mL
same,MIC,"[10]; read-out: MIC, imipenem, K. pneumoniae isolate Pd1.48",8 µg/mL
same,MIC,"[10]; read-out: MIC, imipenem, K. pneumoniae isolate Pd1.49",4 µg/mL
same,MIC,"[10]; read-out: MIC, imipenem, K. pneumoniae isolate Pd1.50",8 µg/mL
same,MIC,"[10]; read-out: MIC, imipenem, K. pneumoniae isolate Pd1.53",8 µg/mL
same,MIC,"[10]; read-out: MIC, imipenem, K. pneumoniae isolate Pd1.54",8 µg/mL
same,MIC,"[10]; read-out: MIC, imipenem, K. pneumoniae isolate Pd1.55",8 µg/mL
same,MIC,[8]; read-out: MICs of imipenem alone,4 to 16 µg/mL
